High-throughput results (PubChem)
ERAP1 HTS inh – human ERAP1 aminopeptidase inhibitors, primary screen, biochemical, single point, plate reader; Endoplasmic reticulum aminopeptidase 1 (Homo sapiens), Q9NZ08; recombinant ERAP1, Leu-AMC fluorescence, 60 min; inhibition, % at 10.7 µM; actives 0.15% (n = 340,000); AID 652197, 2013;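 active means mean replicate inhibition of at least 30%, or all replicates individually reaching that 30% level; inactive means mean below 30% and not every replicate reaching it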;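 further: 0% = neutral control wells and 100% = L-leucinethiol positive control wells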
Target sequence (Q9NZ08 whole entry, looked up): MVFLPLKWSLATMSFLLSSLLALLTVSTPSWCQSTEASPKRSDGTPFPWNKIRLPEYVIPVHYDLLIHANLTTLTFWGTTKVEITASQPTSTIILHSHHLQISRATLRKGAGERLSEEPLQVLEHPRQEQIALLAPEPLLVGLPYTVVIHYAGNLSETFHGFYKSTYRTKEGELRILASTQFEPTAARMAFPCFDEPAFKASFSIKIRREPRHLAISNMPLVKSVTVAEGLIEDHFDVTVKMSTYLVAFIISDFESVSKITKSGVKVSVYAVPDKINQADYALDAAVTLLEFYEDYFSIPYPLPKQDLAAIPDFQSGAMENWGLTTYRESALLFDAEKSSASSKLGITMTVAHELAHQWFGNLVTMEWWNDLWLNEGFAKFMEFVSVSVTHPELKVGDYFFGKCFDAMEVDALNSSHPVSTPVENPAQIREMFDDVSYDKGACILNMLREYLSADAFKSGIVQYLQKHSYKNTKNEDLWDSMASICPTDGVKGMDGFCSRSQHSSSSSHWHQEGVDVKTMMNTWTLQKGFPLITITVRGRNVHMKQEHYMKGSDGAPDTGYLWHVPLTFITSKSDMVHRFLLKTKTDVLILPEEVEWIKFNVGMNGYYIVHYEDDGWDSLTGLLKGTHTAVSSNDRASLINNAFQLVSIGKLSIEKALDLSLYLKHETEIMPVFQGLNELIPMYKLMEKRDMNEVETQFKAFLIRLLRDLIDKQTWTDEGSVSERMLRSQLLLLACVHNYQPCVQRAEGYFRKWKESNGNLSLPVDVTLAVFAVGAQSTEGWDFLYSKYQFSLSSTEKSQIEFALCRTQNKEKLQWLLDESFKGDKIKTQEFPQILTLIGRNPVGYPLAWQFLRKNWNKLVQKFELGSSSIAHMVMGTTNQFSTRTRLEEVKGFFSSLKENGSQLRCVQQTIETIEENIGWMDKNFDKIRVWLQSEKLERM
E-sel inducer – E-selectin induction in HUVECs, primary screen, imaging, HUVEC, immunofluorescence imaging, single point; AID 686992, 2013; activation, % at 7.58 µM; normalized: neutral wells 0, TNF-alpha wells 100; actives 0.37% (n = 260,000);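 active means mean E-selectin-positive cell signal at least 10% of the positive control, reached in at least 60% of replicates, without over 20% cell loss; inconclusive means no rule given, readout overlaps actives, possibly toxicity-flagged; inactive means the rest, including those meeting only one limit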
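Test system – human umbilical vein endothelial cells (HUVEC), E-selectin induction · Input – 3,000 HUVEC seeded per well · Buffer or medium – EGM-2, gelatin · Compound dosing – single-point compound dose · Detection – immunofluorescence imaging · Measure – percent E-selectin-positive cells · Controls – TNF-alpha high, DMSO low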
DENV2 CPE – inhibitors of DENV2 cytopathic effect, primary screen, cell-based, plate reader, single concentration; DENV2-infected cells, cytopathic effect rescue; actives 1.7% (n = 350,000); CPE inhibition, % at 9.99 µM; in the data active means CPE inhibition above about 20%, passing the limit was not always enough; inconclusive means no clear call, values can overlap the other calls; tested in BHK-21 cells;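 further: 0% = median of neutral control wells and 100% = median of positive control wells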
PglD inh – C. jejuni PglD acetyltransferase inhibitors, primary screen, biochemical, DTNB colorimetric, single point | actives 0.098% (n = 360,000) | purified PglD enzyme, DTNB colorimetric CoA detection | UDP-N-acetylbacillosamine N-acetyltransferase PglD (Campylobacter jejuni) | inhibition, % at 12.5 µM; in the data active means inhibition above about 16%, passing the limit was not always enough; inconclusive means no clear call, values can overlap the other calls
SIRT5 inh – SIRT5 desuccinylase inhibitors, primary screen, biochemical, fluorescence imaging, single point, set 5. NAD-dependent protein deacylase sirtuin-5, mitochondrial (Homo sapiens), Q9NXA8. Purified SirT5, succinyl-peptide AMC, trypsin-coupled fluorescence. inhibition, % at 15 µM. actives 1.1% (n = 330,000); in the data active means inhibition above about 15%; inconclusive means no clear call, values can overlap the other calls
Starred values were filed as active, the others as inactive; u = inconclusive; x = not tested or not shown; ! = a repeat was not active. Only some compounds are listed: those with a hit (about 2.5% of all), similar ones and a draw of the others.

SMILES	ERAP1 HTS inh	E-sel inducer	DENV2 CPE	PglD inh	SIRT5 inh
COc1ccccc1N1C(=O)C2CCC(c3ccccc3)CC2C1=O (stereo unspecified)	-1	x	23*	2	0
NS(=O)(=O)c1cc(C(=O)NC2CCSc3ccccc32)ccc1Cl (stereo unspecified)	6	x	6	3	43*
N#CCCn1cc(C(=O)CN2C(=O)NC3(CCc4ccccc43)C2=O)c2ccccc21 (stereo unspecified)	-2	x	34*	7	1
CCOc1ccccc1CNC(=O)CNC(=O)c1cccs1	x	x	x	-4	x
O=C(C[C@@H]1CC[C@H](NC(=O)Nc2ccc3c(c2)OCO3)[C@@H](CO)O1)NCc1ccc2c(c1)OCO2	-2	0	24*	0	x
O=C(N[C@@H]1CC[C@@H](CCNS(=O)(=O)c2ccc(F)cc2)O[C@H]1CO)c1cnccn1	-1	0	51*	0	-1
COc1ccc(NC(=O)N2C[C@H](O)COC[C@@H]3O[C@@H](CC(=O)N4CCCCC4)CC[C@H]32)cc1	6	0	4	1	25*
O=C(C1CCOCC1)N1[C@H](CO)[C@@H](c2ccccc2)C12CN(Cc1cccnc1)C2	8	0	97*	x	-1
O=CNCC(=O)NC1CCCCCC1	-5	x	11	4	-3
CC(=O)N1[C@H](CN(C)C(=O)c2ccccc2F)[C@@H](c2ccccc2)[C@@H]1CO	3	0	61*	6	-3
COc1ccc(S(=O)(=O)N2CCCCN3[C@H](C2)[C@@H](c2ccc(C#CC4CC4)cc2)[C@@H]3CO)cc1	x	-1	x	4	x
COc1ccccc1OCCNC(=O)C1CC(=O)N(c2ccccc2OC)C1 (stereo unspecified)	-7	x	0	3	-1
COC(=O)C1=C(C)N(Cc2ccccc2)C(=O)N[C@H]1c1ccc(Br)cc1	-2	0	-7	2	-3
C[C@@H]1CN([C@H](C)CO)C(=O)c2cccc(NC(=O)C3CC3)c2O[C@H]1CN(C)CC1CC1	-1	111*	13	-8	-6
Cc1ccc(C)c(NC(=S)N2CCC(C(=O)c3ccc(F)cc3)CC2)c1	-6	0	21*	-4	x
O=C(C[C@H]1CC[C@@H]2[C@H](COC[C@@H](O)CN2Cc2nccs2)O1)NCc1ccc(-c2ccccc2)cc1	0	0	34*	-3	-1
Cc1ccc(S(=O)(=O)Oc2ccc(/C=N/N=C3/NC(=O)C(CC(=O)O)S3)cc2)cc1 (stereo unspecified)	10	x	-2	x	28*
COC(=O)C12CCC3(SCCS3)C(C(=O)OC)(CCC13SCCS3)C2	-3	x	-5	-10	x
CCCCOc1ccc(N(CC(=O)NCC2CCCO2)C(=O)CCC(=O)Nc2nccs2)cc1 (stereo unspecified)	0	x	3	x	2
COc1ccc(NC(=O)N2CC(=O)N3[C@H](CO)[C@H](c4ccc(C#CCC5CCCC5)cc4)[C@@H]3C2)cc1	0	0	-7	x	2
Cc1ccccc1-c1ccc2c(c1)O[C@H](CN(C)C(=O)Nc1ccc(F)cc1)[C@H](C)CN([C@H](C)CO)S2(=O)=O	4	0	-10	6	16*
O=C(Nc1ccc(C(F)(F)F)cc1)N1C[C@@H]2N[C@H](C1)C2c1ccc(-c2ccccc2)cc1 (stereo partly specified)	2	0	7	x	21*!
CCCCN(CC)C(=O)Cn1ncc2c1-c1cc(C)ccc1OC2	4	0	2	2	3
CCOC(=O)CSC1=C(C#N)C(c2sccc2C)C(C(C)=O)=C(C)N1 (stereo unspecified)	0	x	0	x	34*
COc1ccc(NC(=O)N[C@@H]2CC[C@@H](CCNS(=O)(=O)c3cccc(Cl)c3)O[C@@H]2CO)cc1	-5	0	114*	7	4
SMILES	ERAP1 HTS inh	E-sel inducer	DENV2 CPE	PglD inh	SIRT5 inh
CCc1csc(N2[C@H](C#N)[C@@H](c3ccc(-c4cccc(F)c4)cc3)[C@H]2CO)n1	0	1	9	5	4
Cn1cnc(S(=O)(=O)N2C[C@H](O)COC[C@H]3O[C@H](CC(=O)NC4CCCC4)CC[C@@H]32)c1	0	0	20	4	1
CCOC(=O)c1c(CC(C)C)csc1/N=C/C1C(=O)CCCC1=O	1	33*	u	x	-5
COc1ccc(S(=O)(=O)Nc2ccc3c(c2)C(=O)N([C@H](C)CO)C[C@H](C)[C@H](CN(C)S(=O)(=O)c2cccs2)OCCCC[C@@H](C)O3)cc1	5	x	-6	-1	11
O=C1CN(S(=O)(=O)Cc2ccccc2)C[C@@H]2[C@@H](c3ccc(C#Cc4ccc(F)cc4)cc3)[C@@H](CO)N12	1	-1	0	x	3
CCC1CCCCN1CC(=O)Nc1ccc2c(c1)OCCO2 (stereo unspecified)	-2	x	-14	3	-7
O=C(Nc1ccncc1)C1CC(=O)N(c2ccc(F)cc2)C1 (stereo unspecified)	-5	x	-1	5	-4
Cc1ccc(CNC(=O)OC2CC3CC2[C@H]2CCCCN2C3=O)cc1 (stereo partly specified)	1	0	-1	x	1
Cc1ccc(OCc2nc(-c3cccnc3)no2)cc1C	2	424*	-1	-11	0
C[C@@H]1CCCCO[C@H](CN(C)CC2CCCCC2)[C@@H](C)CN([C@H](C)CO)C(=O)c2cc(NS(=O)(=O)c3ccccc3)ccc2O1	-1	0	28*	1	-14
O=C(C[C@H]1CC[C@@H]2[C@H](COC[C@@H](O)CN2C(=O)c2ccccc2F)O1)NCc1ccc(F)cc1	-2	0	38*	-4	6
COc1ccc(NC(=O)c2c(F)cccc2F)cc1S(=O)(=O)Nc1ccc(Br)cc1	0	x	49*	2	2
C[C@@H]1CN([C@@H](C)CO)S(=O)(=O)c2ccc(C3=CCCCC3)cc2O[C@@H]1CN(C)C(=O)Cc1ccccc1	0	0	u	-4	18*
COc1ccccc1CNC(=O)C[C@@H]1C[C@H]2c3cc(NC(=O)Nc4ccccc4F)ccc3O[C@H]2[C@H](CO)O1	2	0	-3	0	-1
